# CRFBP-R2 agonist – agonists of human CRF-binding protein/CRF-R2 receptor complex | HEK293 CRF-R2/CRF-BP, calcium dye fluorescence (FLIPR); percent of saturating CRF peptide response | 350,000 tested, 0.46% active | activation, % at 13.2 µM;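 active = activation of at least 50%, plus an integration ratio under a set limit after plate pattern correction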;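 note: plate controls were neutral control wells without compound for no effect and CRF at EC100 for full effect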
# DDE Tn7 FP inh – disrupts Tn7 cyclic peptide binding to fibrin D-Dimer-E complex. FP displacement of FITC-Tn7 peptide from fibrin DD(E); 0% = median of compound wells per plate. inhibition, % at 8.3 µM. 370,000 tested, 0.13% active;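 active = inhibition above the mean of compounds falling within the control limits plus 3 SD of them, cut at about 14% in these data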;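 note: 0% = plate median of compound wells and 100% = 10 µM Aha-Tn7 peptide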
#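 Test system – human fibrin DD(E) · Times – 10 min preincubation, 3 h with tracer, room temperature · Detection – fluorescence polarization of the labelled Tn7 tracer · Measure – percent inhibition normalized to high-control wells · Benchmarks – high control wells with 10 µM unlabelled Aha-Tn7 peptide (full inhibition) · Repeats – singlicate testing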
# proKLK7 act – proKLK7 (human) activation, primary screen. 370,000 tested, 0.9% active. AID 652039. P49862. activation, % at 7 µM. purified proKLK7, EDANS-DABCYL substrate fluorescence; 100% is mature enzyme control, 0% vehicle;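 active = activation above the mean of all tested compounds plus 3 SD, computed per campaign excluding outliers beyond control limits, cut at about 13% in these data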
# Target sequence (P49862 whole entry, looked up): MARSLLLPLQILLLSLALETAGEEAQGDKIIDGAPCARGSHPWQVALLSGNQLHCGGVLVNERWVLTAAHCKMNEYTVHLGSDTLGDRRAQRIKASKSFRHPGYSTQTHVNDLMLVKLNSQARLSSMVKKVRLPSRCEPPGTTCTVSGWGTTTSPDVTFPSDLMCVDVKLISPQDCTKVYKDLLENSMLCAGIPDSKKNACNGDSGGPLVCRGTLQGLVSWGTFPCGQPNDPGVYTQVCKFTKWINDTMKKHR
# CRFR2-BP antag – CRF-BP/CRF-R2 complex antagonism | HEK293 CRF-R2/CRF-BP, CRF-induced calcium fluorescence | inhibition, % at 11.8 µM | 350,000 tested, 0.59% active;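 active = inhibition of the ligand-induced calcium signal above about 50% at the single tested concentration, limit read from the data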
# DDE Tn6 FP inh – DD(E)-Tn6 binding inhibition, primary FP screen. P02675. 370,000 tested, 0.21% active. inhibition, % at 8.3 µM. AID 720509. Fibrin DD(E) TRITC-Tn6 fluorescence polarization displacement;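 active = inhibition above a per-campaign cutoff: mean of compounds within control limits plus 3 SD, cut at about 15% in these data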;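 note: 0% = median of all compound wells on the plate and 100% = blocking peptide control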
# NRP1-CendR mod – NRP-1/CendR interaction modulation; FAM-RPARPAR peptide binding to NRP-1, fluorescence polarization; inhibition, % at 25 µM; 360,000 tested, 0.85% active;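 active = inhibition or corrected inhibition above about 18%, plus a signal ratio from 0.5 to 1.5, limit read from the data, passing the limit was not always enough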
# KLK7 act conf – proKLK7 activation, confirmation | shares compounds with proKLK7 act | purified proKLK7, EDANS-DABCYL substrate fluorescence; scaled: vehicle 0, mature enzyme 100 | activation, % at 7 µM | 3,200 tested, 68% active;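 active = activation, as change over the incubation, above the mean of all tested compounds plus 3 SD, cut at about 13% in these data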
# EDANS-DABCYL int – fluorescence interference counter-screen for KLK7 activators; EDANS-DABCYL substrate fluorescence interference, no enzyme, 4 h; solvent 0%, active enzyme control 100%; activation, % at 7 µM; shares compounds with proKLK7 act; 3,200 tested, 80% active;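 active = activation above the all-compound mean plus 3 SD, ignoring values outside control-based bounds, cut at about 4.8% in these data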;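 note: value is the 4 h activation minus the activation read at time zero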
# EDANS interf – counter-screen for kallikrein-7 activators: EDANS-DABCYL interference, dose response; shares compounds with proKLK7 act; EDANS-DABCYL peptide fluorescence interference, no enzyme; EC50, µM; 250 tested, 20% active; AID 720493;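 active = compounds that raise the fluorescence signal in this interference counterscreen, with EC50 at or below 10 µM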;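 note: intact quenched peptide substrate alone read at 355 nm excitation and 520 nm emission; signal is fluorescence gain from T0 to T4 after four hours at room temperature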
# * marks the source's active call; other numbers are inactive results; x = not tested or not shown. Most compounds without a hit are left out; they make up all but 2.9% or so of the library.
SMILES,CRFBP-R2 agonist,DDE Tn7 FP inh,proKLK7 act,CRFR2-BP antag,DDE Tn6 FP inh,NRP1-CendR mod,KLK7 act conf,EDANS-DABCYL int,others
Cc1cccn2c(=O)c(/C=C(\C#N)C(N)=O)c(Oc3ccccc3)nc12,0.6,-2.3,15.3*,24.5,3.3,-1.9,-8.5,-8.6,
CCOC(=O)[C@@]12CCC3=C1N(CCC3)C(=O)[C@H](CC(=O)NCc1cccs1)C2,x,-0.7,0.4,x,5.1,x,x,x,
NC(=O)CC1(CC(=O)O)CCCCC1,-2.5,-9.4,0.4,15.9,-0.6,1.4,x,x,
CC(C#N)(NC(=O)COC(=O)c1ccccc1NCCO)C1CC1 (stereo not drawn),0.6,-8.7,19.2*,-6.4,-2.9,4.5,25.1*,33.6*,
Cc1c(CC(=O)N2CCN(C(=O)C3COc4ccccc4O3)CC2)c(=O)oc2cc(O)c(Cl)cc12 (stereo not drawn),-0.5,2.6,89.0*,10.8,-1.0,-8.5,64.0*,63.9*,
CCCCN1C[C@@H](COCc2ccccc2)Oc2cc(F)ccc2S1(=O)=O,x,-5.1,-0.1,x,-4.8,x,x,x,
CC(C)(C)N(Cc1ccccc1)C(=O)COC(=O)Cn1cnc2ccccc2c1=O,0.6,-4.2,14.7*,5.5,-1.4,0.2,0.9,0.6,
O=c1oc2c(CN3CCOCC3)c(O)c(Cl)cc2c2c1CCCC2,0.4,3.4,53.2*,11.3,-0.7,-3.2,65.9*,67.4*,
O=C(/C=C/c1cccs1)Nc1nccs1,-0.1,5.8,15.1*,4.5,1.1,3.5,9.8,17.1*,
Cc1nc(NC2CCCC2)c2nnn(Cc3ccccc3)c2n1,x,-1.2,-0.2,x,2.9,x,x,x,
COc1cc(C2Nc3ccccc3C(=O)N2c2ccccc2OC)ccc1O (stereo not drawn),-0.6,6.3,13.5*,-9.0,0.5,-4.1,14.8*,17.2*,
COc1ccc(-n2nc3ccc(N)cc3n2)cc1Cl,-1.3,3.0,52.7*,-4.0,-7.0,-5.0,75.1*,75.4*,
Cc1cccn2c(=O)c3cc(C#N)c(=NC(=O)c4ccccc4)n(Cc4ccco4)c3nc12,6.6,-4.0,45.0*,-6.6,-6.2,-69.0,26.7*,17.0*,EDANS interf=7.82*
CCn1c(=O)cc(N2CCN(c3cccc(C(F)(F)F)c3)CC2)[nH]c1=O,x,-5.2,x,x,7.3,x,x,x,
COc1ccc(OC)c(/C=C/C(=O)OCC(=O)NCc2ccccc2)c1,-3.6,-5.6,14.7*,18.9,-2.3,31.8*,3.6,8.3*,
COCCCN1C(=O)[C@H](CC(=O)NCC2CCCCC2)[C@]2(C(=O)OC)CCCCC=C12,x,10.2,-0.3,x,0.1,x,x,x,
CCOC(=O)CC1(CC(=O)OCC)NC(=O)c2c(C)sc(C(=O)OCC)c2N1,1.6,10.5,13.1*,11.0,3.6,-8.0,4.4,4.3*,
Nc1c(C(=O)NCCN2CCOCC2)c2nc3ccccc3nc2n1-c1ccccc1,-1.4,-1.4,28.0*,17.4,0.9,3.9,7.6,9.1*,
CCC1OC2(C)OC(=N)C1(C#N)C(C#N)(C#N)C2c1ccccc1 (stereo not drawn),28.1,1.5,12.4,-20.3,1.4,-15.3,x,x,
O=C(O)c1cccc(NS(=O)(=O)c2ccc3c4c(cccc24)C(=O)N3)c1,-0.5,-10.9,1.4,-5.4,-1.3,3.7,x,x,
Cc1nc2c(C(=O)NCCC(C)C)c[nH]n2c(=O)c1Cl,-2.1,-6.0,-0.2,20.4,-0.3,6.5,x,x,
COC(=O)[C@]12C[C@H](CC(=O)NCc3ccccc3)C(=O)N(Cc3cccc4ccccc34)C1=C[C@H](COCc1ccccc1)O[C@@H]2C,x,-7.7,0.2,x,-4.1,x,x,x,
COc1ccc(-c2cc(C(=O)Oc3ccc([N+](=O)[O-])cc3)c3ccccc3n2)cc1,1.1,7.5,32.9*,-24.2,5.4,3.3,64.4*,70.8*,
COCCNC(=O)Cc1c(C)c2cc3c(cc2oc1=O)OC(C)(C)CC3,0.8,7.4,13.4*,-4.5,-1.9,-2.1,14.8*,10.0*,EDANS interf=>69.6
CCCOc1ccc2cc(-c3ccccn3)c(=O)oc2c1,3.3,-2.3,25.4*,-45.5,2.6,-0.8,55.3*,67.3*,
SMILES,CRFBP-R2 agonist,DDE Tn7 FP inh,proKLK7 act,CRFR2-BP antag,DDE Tn6 FP inh,NRP1-CendR mod,KLK7 act conf,EDANS-DABCYL int,others
O=C(/C=C\c1ccccc1)Nc1nccs1,-4.0,-4.8,16.7*,16.8,-1.0,5.2,5.2,1.8,
CCOC(=O)c1c(NC(=O)C(=O)N/N=C/c2ccc(OCC)cc2)sc2c1CCCCC2,-1.6,-4.5,-0.6,8.5,0.9,8.4,x,x,
COC(=O)[C@]12C[C@H](CC(=O)N3CCN(C(=O)C4CC4)CC3)C(=O)N(CCc3ccc(OC)c(OC)c3)C1=C[C@H](C1CCCC1)O[C@@H]2C,x,0.3,1.2,x,-0.9,x,x,x,
CC(C)C[C@H]1COc2cccc(N3CCSCC3)c2S(=O)(=O)N1C,x,-2.9,0.1,x,-5.6,x,x,x,
COC(=O)c1cc(-c2ccc(OC)cc2)nc2nc(SC)[nH]c(=O)c12,-2.6,-2.9,24.6*,11.9,1.8,9.6,21.3*,17.3*,EDANS interf=>69.5
CN1CCN(C(=O)c2cc3nc(-c4ccco4)cc(C(F)(F)F)n3n2)CC1,-1.1,1.6,30.4*,4.1,-7.2,-5.1,16.8*,11.2*,EDANS interf=>69.5
COC(=O)c1ccc2c(C)c(C3(O)CCCCC3)[nH]c2c1,0.9,1.1,38.0*,-10.4,-14.7,14.7,-80.0,-81.7,
Cc1csc(NC(=O)c2ccc(COc3ccccc3F)o2)n1,x,-7.3,0.1,x,-1.6,x,x,x,
CCOC(=O)C1CCN(S(=O)(=O)c2cccc(-c3cn4cc(C)ccc4n3)c2)CC1,1.4,1.6,-1.8,-7.6,5.5,5.5,x,x,
COc1ccc2c(C)c(Cl)c(=O)oc2c1,-0.4,-7.6,6.6,-3.5,-1.8,-3.6,x,x,
COc1ccc(OC)c(CN(CC(F)(F)F)S(=O)(=O)c2ccccc2Br)c1,x,2.3,-0.3,x,-1.8,x,x,x,
CN(C)CCCNS(=O)(=O)c1ccc(N2CCC(c3ccc(Cl)cc3)=N2)cc1,x,-8.3,24.0*,x,-5.7,x,65.6*,61.6*,
COC(=O)C[C@@H]1C[C@@H]2c3cc(NS(=O)(=O)c4ccccc4)ccc3O[C@@H]2[C@@H](CO)O1,0.5,2.4,0.6,2.8,4.3,-3.9,x,x,
Cc1ccc(-n2[nH]c(C)c(C=Nc3ccc4[nH]c(=O)[nH]c4c3)c2=O)cc1,-0.4,5.9,379.3*,47.3,-2.4,30.5*,443.1*,406.7*,
